Reference: ChEMBL document CHEMBL1667795, “Phosphonic pseudopeptides as human neutrophil elastase inhibitors--a combinatorial approach” (Bioorg Med Chem, 2011)
Calls of active or inactive are those of the source. No cut-off for these calls is given here.

Assays:
[1] = Inhibition of chymotrypsin at 2.5 uM after 30 mins relative to control
Summary of the method: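 Suc-Ala-Ala-Pro-Phe-AMC then added, fluorescence read at Ex 350/Em 460 nm. Inhibition given as percent of enzyme activity relative to the control sample.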

[2] = Inhibition of trypsin at 2.5 uM after 30 mins relative to control
Summary of the method: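 Trypsin (final 2.5 nM) preincubated 30 min at 37 °C with 2.5 µM inhibitor in 0.1 M HEPES, 0.01 M CaCl2, pH 7.5. Bzl-Arg-AFC added, fluorescence read at Ex 380/Em 505 nm. Percent inhibition relative to the control sample.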

[3] = biological target: T1, Neutrophil elastase (Homo sapiens) (UniProt P08246); experiment: Inhibition of human neutrophil elastase after 15 mins
T1 sequence (whole entry): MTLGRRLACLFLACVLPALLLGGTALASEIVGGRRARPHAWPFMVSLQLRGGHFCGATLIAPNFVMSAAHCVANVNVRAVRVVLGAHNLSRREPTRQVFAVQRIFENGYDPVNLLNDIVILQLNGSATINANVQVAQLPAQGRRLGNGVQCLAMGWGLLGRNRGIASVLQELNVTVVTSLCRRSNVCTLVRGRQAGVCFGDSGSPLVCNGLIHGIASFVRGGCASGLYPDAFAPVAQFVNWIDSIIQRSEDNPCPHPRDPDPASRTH

A549 [4] = experiment: Cytotoxicity against human A549 cells at 500 uM after 48 hrs by MTT assay; format: functional; conditions: A549, 48 h
Summary of the method: (§1)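 A549 lung cancer cells kept at 37 °C, 5% CO2, harvested by trypsinization and PBS wash. Seeded 1 × 10^4 cells/well, attached overnight, then 48 h with inhibitor diluted in medium from DMSO stocks; DMSO-only controls. MTT absorbance at 570 nm, growth as percent of untreated control, mean ± one SD.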

A549 [5] = experiment: Cytotoxicity against human A549 cells at 250 uM after 48 hrs by MTT assay; format: functional; conditions: A549, 48 h; summary of the method: as §1
[6] = Cytotoxicity against HGF at 250 uM after 48 hrs by MTT assay; format: cell-based; conditions: human, HGF cells; read-out: INH
Summary of the method: (§2)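 Human gingival fibroblasts isolated from healthy gingival biopsies, grown in DMEM with 10% FBS, glutamine and penicillin/streptomycin at 37 °C, 5% CO2. Seeded 1 × 10^4 cells/well, attached overnight, then exposed 48 h to inhibitor diluted in medium from DMSO stocks; DMSO-only controls. MTT read at 570 nm, viability expressed as percent of untreated control.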

[7] = Cytotoxicity against HGF at 500 uM after 48 hrs by MTT assay; format: cell-based; conditions: human; summary of the method: as §2
A549 [8] = experiment: Cytotoxicity against human A549 cells at 125 to 500 uM after 48 hrs by MTT assay; format: functional; summary of the method: as §1

SMILES	inhibition [1]	inhibition [2]	kinact/Ki (second-order inactivation rate constant) [3]	inhibition at 500 µM (A549 [4])	inhibition at 250 µM (A549 [5])	cytotoxicity at 48 h, 250 µM [6]	Activity [7]	inhibition (INH) (A549 [8])
CSCC[C@H](NC(=O)OCc1ccccc1)C(=O)O[C@H](C(=O)N[C@H](C(C)C)P(=O)(Oc1ccc(Cl)cc1)Oc1ccc(Cl)cc1)c1ccc([N+](=O)[O-])cc1	inactive	inactive	165 M⁻¹ s⁻¹	–	–	–	–	–
CSCC[C@H](NC(=O)OCc1ccccc1)C(=O)O[C@@H](CCc1ccccc1)C(=O)N[C@H](C(C)C)P(=O)(Oc1ccc(Cl)cc1)Oc1ccc(Cl)cc1	inactive	inactive	1620 M⁻¹ s⁻¹	–	–	–	–	–
CSCC[C@H](NC(=O)OCc1ccccc1)C(=O)O[C@@H](CC(C)C)C(=O)N[C@H](C(C)C)P(=O)(Oc1ccc(Cl)cc1)Oc1ccc(Cl)cc1	inactive	inactive	7250 M⁻¹ s⁻¹	75%	–	–	–	–
CSCC[C@H](NC(=O)OCc1ccccc1)C(=O)O[C@@H](CCSC)C(=O)N[C@H](C(C)C)P(=O)(Oc1ccc(Cl)cc1)Oc1ccc(Cl)cc1	inactive	inactive	40100 M⁻¹ s⁻¹	60%	25%	–	–	–
CCCCN(C(=O)CNC(=O)OCc1ccccc1)[C@@H](Cc1ccccc1)C(=O)N[C@H](C(C)C)P(=O)(Oc1ccc(SC)cc1)Oc1ccc(SC)cc1	14%	inactive	1360 M⁻¹ s⁻¹	–	–	–	–	–
CCCCN(C(=O)CNC(=O)OCc1ccccc1)[C@H](C(=O)N[C@H](C(C)C)P(=O)(Oc1ccc(SC)cc1)Oc1ccc(SC)cc1)C(C)C	8%	inactive	495 M⁻¹ s⁻¹	–	–	–	–	–
CSCC[C@H](NC(=O)OCc1ccccc1)C(=O)O[C@@H](CC(C)C)C(=O)N[C@H](C(C)C)P(=O)(Oc1ccc(SC)cc1)Oc1ccc(SC)cc1	inactive	inactive	4400 M⁻¹ s⁻¹	–	–	–	–	–
CCCCN(C(=O)CNC(=O)OCc1ccccc1)[C@@H](CC(C)C)C(=O)N[C@H](C(C)C)P(=O)(Oc1ccc(SC)cc1)Oc1ccc(SC)cc1	inactive	inactive	145 M⁻¹ s⁻¹	–	–	–	–	–
COc1ccc([C@H](OC(=O)[C@H](CCSC)NC(=O)OCc2ccccc2)C(=O)N[C@H](C(C)C)P(=O)(Oc2ccc(SC)cc2)Oc2ccc(SC)cc2)cc1OC	22%	inactive	3800 M⁻¹ s⁻¹	–	–	–	–	–
CCCCCC(=O)N1CCN([C@@H](CCSC)C(=O)N[C@H](C(C)C)P(=O)(Oc2ccc(SC)cc2)Oc2ccc(SC)cc2)CC1	–	inactive	140 M⁻¹ s⁻¹	–	–	–	–	–
CSCC[C@H](NC(=O)OCc1ccccc1)C(=O)O[C@H](C(=O)N[C@H](C(C)C)P(=O)(Oc1ccc(SC)cc1)Oc1ccc(SC)cc1)c1ccc([N+](=O)[O-])cc1	inactive	inactive	430 M⁻¹ s⁻¹	–	–	–	–	–
CSCC[C@H](NC(=O)OCc1ccccc1)C(=O)O[C@H](C(=O)N[C@H](C(C)C)P(=O)(Oc1ccc(Cl)cc1)Oc1ccc(Cl)cc1)C(C)C	15%	inactive	20500 M⁻¹ s⁻¹	–	–	–	–	–
CSCC[C@H](NC(=O)OCc1ccccc1)C(=O)O[C@H](C(=O)N[C@H](C(C)C)P(=O)(Oc1ccc(SC)cc1)Oc1ccc(SC)cc1)C(C)C	15%	inactive	5050 M⁻¹ s⁻¹	–	–	–	–	–
CSCC[C@H](NC(=O)OCc1ccccc1)C(=O)O[C@@H](CCc1ccccc1)C(=O)N[C@H](C(C)C)P(=O)(Oc1ccc(SC)cc1)Oc1ccc(SC)cc1	inactive	inactive	765 M⁻¹ s⁻¹	–	–	–	–	–
CCCCCC(=O)N1CCN([C@H](C(=O)N[C@H](C(C)C)P(=O)(Oc2ccc(SC)cc2)Oc2ccc(SC)cc2)c2ccc([N+](=O)[O-])cc2)CC1	inactive	inactive	140 M⁻¹ s⁻¹	–	–	–	–	–
CSCC[C@H](NC(=O)OCc1ccccc1)C(=O)O[C@@H](Cc1ccccc1)C(=O)N[C@H](C(C)C)P(=O)(Oc1ccc(SC)cc1)Oc1ccc(SC)cc1	inactive	inactive	605 M⁻¹ s⁻¹	–	–	–	–	–
CSCC[C@H](NC(=O)OCc1ccccc1)C(=O)O[C@H](C(=O)N[C@H](C(C)C)P(=O)(Oc1ccc(SC)cc1)Oc1ccc(SC)cc1)c1ccc(F)cc1	inactive	inactive	4850 M⁻¹ s⁻¹	–	–	–	–	–
CCCCCC(=O)N1CCN([C@H](C(=O)N[C@H](C(C)C)P(=O)(Oc2ccc(SC)cc2)Oc2ccc(SC)cc2)c2ccc(OC)c(OC)c2)CC1	inactive	inactive	125 M⁻¹ s⁻¹	–	–	–	–	–
CSCC[C@H](NC(=O)OCc1ccccc1)C(=O)O[C@@H](CCSC)C(=O)N[C@H](C(C)C)P(=O)(Oc1ccc(SC)cc1)Oc1ccc(SC)cc1	14%	inactive	5900 M⁻¹ s⁻¹	–	–	–	–	–
CSCC[C@H](NC(=O)OCc1ccccc1)C(=O)O[C@H](C(=O)N[C@H](C(C)C)P(=O)(Oc1ccc(Cl)cc1)Oc1ccc(Cl)cc1)c1ccc(F)cc1	16%	inactive	215 M⁻¹ s⁻¹	–	–	–	–	–
CCCCN(C(=O)CNC(=O)OCc1ccccc1)[C@@H](CCc1ccccc1)C(=O)N[C@H](C(C)C)P(=O)(Oc1ccc(SC)cc1)Oc1ccc(SC)cc1	15%	inactive	1420 M⁻¹ s⁻¹	–	70%	10%	Toxic	50%
COc1ccc([C@H](OC(=O)[C@H](CCSC)NC(=O)OCc2ccccc2)C(=O)N[C@H](C(C)C)P(=O)(Oc2ccc(Cl)cc2)Oc2ccc(Cl)cc2)cc1OC	21%	inactive	165 M⁻¹ s⁻¹	–	–	–	–	–
CSCC[C@H](NC(=O)OCc1ccccc1)C(=O)O[C@@H](Cc1ccccc1)C(=O)N[C@H](C(C)C)P(=O)(Oc1ccc(Cl)cc1)Oc1ccc(Cl)cc1	inactive	inactive	695 M⁻¹ s⁻¹	–	–	–	–	–
CCCCCC(=O)N1CCN([C@H](C(=O)N[C@H](C(C)C)P(=O)(Oc2ccc(SC)cc2)Oc2ccc(SC)cc2)c2ccc(F)cc2)CC1	inactive	inactive	330 M⁻¹ s⁻¹	–	–	–	–	–
